From ChEMBL document CHEMBL1133285, “Simple bi- and tricyclic inhibitors of human steroid 5alpha-reductase” (Bioorg Med Chem Lett, 2000)

Tests used:
[1] = target: T1, 3-oxo-5-alpha-steroid 4-dehydrogenase 2 (Homo sapiens, UniProt P31213); test: In vitro inhibitory activity against Steroid 5-alpha-reductase type 2
T1 sequence (P31213 whole entry): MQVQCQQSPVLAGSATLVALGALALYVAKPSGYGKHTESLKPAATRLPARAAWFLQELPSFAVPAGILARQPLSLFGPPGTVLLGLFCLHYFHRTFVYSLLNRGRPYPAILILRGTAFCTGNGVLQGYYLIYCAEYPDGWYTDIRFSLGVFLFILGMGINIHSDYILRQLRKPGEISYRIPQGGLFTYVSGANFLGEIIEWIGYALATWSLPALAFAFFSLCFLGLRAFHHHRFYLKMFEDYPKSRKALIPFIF
Method in brief: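 Type 2 SR enzyme preparation, with inhibitors prepared and tested as in the type 1 assay. The mixture of labelled (80 nM) and unlabelled testosterone substrate is incubated 1 h at 37 °C. Androgens are separated by HPLC and quantified by in-line flow radioactivity detection. The assay is calibrated with known type 2 inhibitors.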

[2] = target: T2, 3-oxo-5-alpha-steroid 4-dehydrogenase 1 (Homo sapiens, UniProt P18405); test: In vitro inhibitory activity against Steroid 5-alpha-reductase type I
T2 sequence (P18405 whole entry): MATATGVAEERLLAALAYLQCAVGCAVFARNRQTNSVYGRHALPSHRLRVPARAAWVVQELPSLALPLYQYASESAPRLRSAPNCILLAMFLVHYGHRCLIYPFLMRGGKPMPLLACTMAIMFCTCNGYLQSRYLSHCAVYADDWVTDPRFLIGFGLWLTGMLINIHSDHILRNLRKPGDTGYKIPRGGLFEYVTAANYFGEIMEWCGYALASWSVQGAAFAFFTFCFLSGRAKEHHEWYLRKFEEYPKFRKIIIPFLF

[3] = target: T3, 3-oxo-5-alpha-steroid 4-dehydrogenase 2 (Homo sapiens) (UniProt P31213); test: In vitro inhibitory activity against Steroid 5-alpha-reductase type 2 at a concentration of 40 uM
T3 sequence (whole entry): T1 sequence (P31213 whole entry)

[4] = target: T3, 3-oxo-5-alpha-steroid 4-dehydrogenase 2 (Homo sapiens); test: In vitro inhibitory activity against Steroid 5-alpha-reductase type 2 at a concentration of 10 uM

CN1CC(c2ccc(/C=C/c3ccccc3)cc2)CCC1=O (centres undefined)
IC50 [1]: 617 nM | IC50 [2]: 107 nM

CN1C(=S)CC[C@@H]2c3ccccc3CC[C@H]21
IC50 [2]: 1450 nM | inhibition [3]: 19.9%

CN1C(=O)CC[C@@]2(C)C1=CCc1cc(Cl)ccc12
IC50 [2]: 120 nM

CN1CC(c2ccc(Cl)cc2)CCC1=O (centres undefined)
IC50 [2]: 1690 nM

O=C(O)c1ccc2c(c1)CCc1cc(Br)ccc1-2
inhibition [4]: 20%

O=C(O)c1ccc2c(c1)CCc1cc(/C=C/c3ccccc3)ccc1-2
IC50 [1]: 340 nM | IC50 [2]: 152 nM

CN1CC(c2ccc(/N=N/c3ccccc3)cc2)CCC1=O (centres undefined)
IC50 [1]: 579 nM | IC50 [2]: 302 nM

CN1C(=S)CC[C@]2(C)c3ccc(Cl)cc3CC[C@@H]12
IC50 [2]: 183 nM | inhibition [3]: 21.6%

CN1CC(c2ccccc2)CCC1=O (centres undefined)
IC50 [2]: 2480 nM | inhibition [3]: 13.5%

CN1C(=S)CC[C@@]2(C)C1=CCc1cc(Cl)ccc12
IC50 [2]: 377 nM | inhibition [3]: 13.2%

CN1CC(c2ccc(Cl)cc2)CCC1=S (centres undefined)
IC50 [2]: 3360 nM | inhibition [3]: 14%
